Source: ChEMBL document CHEMBL1156745, “Exploration of O-spiroketal C-arylglucosides as novel and selective renal sodium-dependent glucose co-transporter 2 (SGLT2) inhibitors” (Bioorg Med Chem Lett, 2009)

Molecular target: T1, Sodium/glucose cotransporter 2 (Homo sapiens, UniProt P31639)
T1 sequence (P31639 whole entry): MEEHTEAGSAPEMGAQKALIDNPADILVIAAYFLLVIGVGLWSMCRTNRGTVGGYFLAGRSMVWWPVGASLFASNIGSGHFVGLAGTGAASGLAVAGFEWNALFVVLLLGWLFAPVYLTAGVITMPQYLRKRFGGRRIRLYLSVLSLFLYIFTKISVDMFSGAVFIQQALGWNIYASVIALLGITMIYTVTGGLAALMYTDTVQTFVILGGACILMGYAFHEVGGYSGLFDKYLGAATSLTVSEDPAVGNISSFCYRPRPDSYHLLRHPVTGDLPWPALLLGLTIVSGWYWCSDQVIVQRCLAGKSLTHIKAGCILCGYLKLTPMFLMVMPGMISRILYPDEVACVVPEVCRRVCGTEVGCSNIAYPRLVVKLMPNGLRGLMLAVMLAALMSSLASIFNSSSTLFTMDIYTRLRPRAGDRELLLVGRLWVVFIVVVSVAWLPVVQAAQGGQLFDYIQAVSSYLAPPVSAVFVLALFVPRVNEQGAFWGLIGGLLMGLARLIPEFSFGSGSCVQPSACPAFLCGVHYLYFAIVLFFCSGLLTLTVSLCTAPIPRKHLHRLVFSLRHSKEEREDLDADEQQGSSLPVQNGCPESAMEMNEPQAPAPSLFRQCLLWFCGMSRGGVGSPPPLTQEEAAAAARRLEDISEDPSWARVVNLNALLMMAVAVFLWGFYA
Experiment: Inhibition of human SGLT2 transfected in HEK293.ETN cells assessed as AMG uptake after 1.5 hrs by scintillation counting
Format: cell-based
Conditions: not given
Outline: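 Full-length human SGLT2 in pEAK15, stably expressed in HEK293.ETN (puromycin-selected clones). Cells plated 1 × 10⁵/well in DMEM/10% FBS, 48 h, 37 °C. Compound plus 40 µCi/mL [¹⁴C]AMG in sodium or sodium-free Tris/Hepes buffer pH 7.2, 1.5 h at 37 °C with shaking. Washed, uptake read by scintillation counting. Eight concentrations in triplicate. Sodium-free value subtracted from sodium value.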

| Compound | IC50 |
| --- | --- |
| Cc1cc(F)ccc1Cc1cc2c(cc1Cl)CO[C@]21O[C@H](CO)[C@@H](O)[C@H](O)[C@H]1O | 100 nM |
| CCOc1ccc(Cc2cc3c(cc2Cl)CO[C@]32O[C@H](CO)[C@@H](O)[C@H](O)[C@H]2O)cc1Cl | 68 nM |
| CCc1ccc(Cc2cc3c(cc2Cl)CO[C@]32O[C@H](COCC(F)(F)F)[C@@H](O)[C@H](O)[C@H]2O)cc1 | 70 nM |
| CCOc1cc(F)ccc1Cc1cc2c(cc1Cl)CO[C@]21O[C@H](CO)[C@@H](O)[C@H](O)[C@H]1O | 1000 nM |
| CCc1ccc(Cc2cc3c(cc2Cl)CO[C@]32O[C@H](CN)[C@@H](O)[C@H](O)[C@H]2O)cc1 | 100 nM |
| CCc1ccc(C(=O)c2cc3c(cc2Cl)CO[C@]32O[C@H](CO)[C@@H](O)[C@H](O)[C@H]2O)cc1 | 22 nM |
| CCc1ccc(Cc2cccc3c2CO[C@]32O[C@H](CO)[C@@H](O)[C@H](O)[C@H]2O)cc1 | > 1000 nM |
| CCOc1ccc(Cc2cc3c(cc2Cl)CO[C@]32O[C@H](CO)[C@@H](O)[C@H](O)[C@H]2O)c(C)c1 | > 1000 nM |
| CCOc1ccc(Cc2cc3c(cc2Cl)CO[C@]32O[C@H](CO)[C@@H](O)[C@H](O)[C@H]2O)c(Cl)c1 | > 1000 nM |
| COc1ccc(Cc2cc3c(cc2Cl)CO[C@]32O[C@H](CO)[C@@H](O)[C@H](O)[C@H]2O)c(C)c1 | > 1000 nM |

More lines, now with the values ahead:

| IC50 | Compound |
| --- | --- |
| 13 nM | CC(C)(C)c1ccc(Cc2cc3c(cc2Cl)CO[C@]32O[C@H](CO)[C@@H](O)[C@H](O)[C@H]2O)cc1 |
| 10 nM | CCc1ccc(Cc2cc3c(cc2Cl)CO[C@]32O[C@H](CN=[N+]=[N-])[C@@H](O)[C@H](O)[C@H]2O)cc1 |
| 10 nM | COc1c(C)cccc1Cc1cc2c(cc1Cl)CO[C@]21O[C@H](CO)[C@@H](O)[C@H](O)[C@H]1O |
| 8.6 nM | CCc1ccc(Cc2cc3c(cc2F)CO[C@]32O[C@H](CO)[C@@H](O)[C@H](O)[C@H]2O)cc1 |
| 7.1 nM | CC(C)c1ccc(Cc2cc3c(cc2Cl)CO[C@]32O[C@H](CO)[C@@H](O)[C@H](O)[C@H]2O)cc1 |
| 7 nM | CCc1ccc(C(F)(F)c2cc3c(cc2Cl)CO[C@]32O[C@H](CO)[C@@H](O)[C@H](O)[C@H]2O)cc1 |
| 6.6 nM | CCc1ccc(Cc2cc3c(cc2Cl)CO[C@]32O[C@H](CO)[C@@H](O)[C@H](O)[C@H]2O)cc1 |
| 6.5 nM | CCOc1ccc(Cc2cc3c(cc2Cl)CO[C@]32O[C@H](CO)[C@@H](O)[C@H](O)[C@H]2O)cc1 |
| 5.8 nM | CCc1ccc(Cc2cc3c(cc2Cl)CO[C@]32O[C@H](COC)[C@@H](O)[C@H](O)[C@H]2O)cc1 |
| 2.5 nM | COc1ccc(Cc2cc3c(cc2Cl)CO[C@]32O[C@H](CO)[C@@H](O)[C@H](O)[C@H]2O)cc1 |
| 1.3 nM | CCc1ccc(C2(c3cc4c(cc3Cl)CO[C@]43O[C@H](CO)[C@@H](O)[C@H](O)[C@H]3O)CC2)cc1 |
| 0.8 nM | Cc1cccc(Cc2cc3c(cc2Cl)CO[C@]32O[C@H](CO)[C@@H](O)[C@H](O)[C@H]2O)c1F |
| 0.3 nM | OC[C@H]1O[C@]2(OCc3cc(Cl)c(Cc4ccc(OC(F)(F)F)cc4)cc32)[C@H](O)[C@@H](O)[C@@H]1O |

Tested on: Mus musculus
Experiment: Toxicity in CD1 mouse assessed as induction of severe diarrhea at 25 mg/kg, po after 6 hrs
Format: organism-based
Design: dose 25 mg/kg, route oral
Conditions: in vivo
Outline: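 CD1 mice given a single oral dose of 25 mg/kg. Watched for diarrhea at 6 h.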

| Compound | Activity |
| --- | --- |
| CCc1ccc(Cc2cc3c(cc2Cl)CO[C@]32O[C@H](CO)[C@@H](O)[C@H](O)[C@H]2O)cc1 | Toxic |

Molecular target: T2, Sodium/glucose cotransporter 1 (Homo sapiens, UniProt P13866)
T2 sequence (P13866 whole entry): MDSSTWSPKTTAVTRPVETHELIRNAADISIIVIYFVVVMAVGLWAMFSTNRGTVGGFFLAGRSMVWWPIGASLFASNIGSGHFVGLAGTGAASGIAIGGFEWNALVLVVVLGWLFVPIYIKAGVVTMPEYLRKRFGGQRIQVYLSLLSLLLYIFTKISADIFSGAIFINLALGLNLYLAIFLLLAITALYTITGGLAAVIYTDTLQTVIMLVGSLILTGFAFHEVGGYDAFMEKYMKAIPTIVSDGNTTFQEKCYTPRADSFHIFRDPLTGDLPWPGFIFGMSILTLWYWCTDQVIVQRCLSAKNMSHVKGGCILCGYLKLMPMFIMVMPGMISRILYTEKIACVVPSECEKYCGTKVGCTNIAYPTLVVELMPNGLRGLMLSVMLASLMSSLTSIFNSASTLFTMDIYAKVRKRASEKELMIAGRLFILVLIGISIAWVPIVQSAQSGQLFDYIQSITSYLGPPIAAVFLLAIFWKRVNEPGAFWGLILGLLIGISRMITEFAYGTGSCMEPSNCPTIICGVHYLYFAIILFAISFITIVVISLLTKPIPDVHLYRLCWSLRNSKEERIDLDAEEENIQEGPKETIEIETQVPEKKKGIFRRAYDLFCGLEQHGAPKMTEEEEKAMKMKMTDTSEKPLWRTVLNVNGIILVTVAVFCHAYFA
Experiment: Inhibition of human SGLT1 transfected in COS-7 cells assessed as AMG uptake after 2 hrs by scintillation counting
Format: cell-based
Conditions: not given
Outline: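 Transient transfection of human SGLT1 plasmid into COS-7 cells, which were cryopreserved until use. Seeded at 1 × 10⁵ cells/well in DMEM + 10% FBS, 48 h at 37 °C, 5% CO₂. Exposed to inhibitor with 40 µCi/mL [¹⁴C]AMG in Na⁺ or Na⁺-free Tris/Hepes buffer pH 7.2 for 2 h at 37 °C, shaking. Eight concentrations, triplicate. Na⁺-dependent uptake taken as Na⁺ minus Na⁺-free signal.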

| Compound | IC50 |
| --- | --- |
| Cc1cc(F)ccc1Cc1cc2c(cc1Cl)CO[C@]21O[C@H](CO)[C@@H](O)[C@H](O)[C@H]1O | 1000 nM |
| CCOc1ccc(Cc2cc3c(cc2Cl)CO[C@]32O[C@H](CO)[C@@H](O)[C@H](O)[C@H]2O)cc1Cl | 10500 nM |
| CCc1ccc(Cc2cc3c(cc2Cl)CO[C@]32O[C@H](COCC(F)(F)F)[C@@H](O)[C@H](O)[C@H]2O)cc1 | 14000 nM |
| CCOc1cc(F)ccc1Cc1cc2c(cc1Cl)CO[C@]21O[C@H](CO)[C@@H](O)[C@H](O)[C@H]1O | 10000 nM |
| CCc1ccc(Cc2cc3c(cc2Cl)CO[C@]32O[C@H](CN)[C@@H](O)[C@H](O)[C@H]2O)cc1 | > 100000 nM |
| CCc1ccc(C(=O)c2cc3c(cc2Cl)CO[C@]32O[C@H](CO)[C@@H](O)[C@H](O)[C@H]2O)cc1 | 43000 nM |
| CCOc1ccc(Cc2ccc3c(c2)[C@]2(OC3)O[C@H](CO)[C@@H](O)[C@H](O)[C@H]2O)cc1 | 10000 nM |
| CCOc1ccc(Cc2cc3c(cc2Cl)CO[C@]32O[C@H](CO)[C@@H](O)[C@H](O)[C@H]2O)c(C)c1 | 1000 nM |
| CCOc1ccc(Cc2cc3c(cc2Cl)CO[C@]32O[C@H](CO)[C@@H](O)[C@H](O)[C@H]2O)c(Cl)c1 | 10000 nM |
| COc1ccc(Cc2cc3c(cc2Cl)CO[C@]32O[C@H](CO)[C@@H](O)[C@H](O)[C@H]2O)c(C)c1 | 10000 nM |

Further lines, results first:

| IC50 | Compound |
| --- | --- |
| 9700 nM | CC(C)(C)c1ccc(Cc2cc3c(cc2Cl)CO[C@]32O[C@H](CO)[C@@H](O)[C@H](O)[C@H]2O)cc1 |
| 1000 nM | CCc1ccc(Cc2cc3c(cc2Cl)CO[C@]32O[C@H](CN=[N+]=[N-])[C@@H](O)[C@H](O)[C@H]2O)cc1 |
| 1000 nM | COc1c(C)cccc1Cc1cc2c(cc1Cl)CO[C@]21O[C@H](CO)[C@@H](O)[C@H](O)[C@H]1O |
| 5300 nM | CCc1ccc(Cc2cc3c(cc2F)CO[C@]32O[C@H](CO)[C@@H](O)[C@H](O)[C@H]2O)cc1 |
| 2500 nM | CC(C)c1ccc(Cc2cc3c(cc2Cl)CO[C@]32O[C@H](CO)[C@@H](O)[C@H](O)[C@H]2O)cc1 |
| 1600 nM | CCc1ccc(C(F)(F)c2cc3c(cc2Cl)CO[C@]32O[C@H](CO)[C@@H](O)[C@H](O)[C@H]2O)cc1 |
| 600 nM | CCc1ccc(Cc2cc3c(cc2Cl)CO[C@]32O[C@H](CO)[C@@H](O)[C@H](O)[C@H]2O)cc1 |
| 1300 nM | CCOc1ccc(Cc2cc3c(cc2Cl)CO[C@]32O[C@H](CO)[C@@H](O)[C@H](O)[C@H]2O)cc1 |
| 2700 nM | CCc1ccc(Cc2cc3c(cc2Cl)CO[C@]32O[C@H](COC)[C@@H](O)[C@H](O)[C@H]2O)cc1 |
| 200 nM | COc1ccc(Cc2cc3c(cc2Cl)CO[C@]32O[C@H](CO)[C@@H](O)[C@H](O)[C@H]2O)cc1 |
| 6000 nM | CCc1ccc(C2(c3cc4c(cc3Cl)CO[C@]43O[C@H](CO)[C@@H](O)[C@H](O)[C@H]3O)CC2)cc1 |
| 1500 nM | Cc1cccc(Cc2cc3c(cc2Cl)CO[C@]32O[C@H](CO)[C@@H](O)[C@H](O)[C@H]2O)c1F |
| 3100 nM | OC[C@H]1O[C@]2(OCc3cc(Cl)c(Cc4ccc(OC(F)(F)F)cc4)cc32)[C@H](O)[C@@H](O)[C@@H]1O |
